Screening results as filed in PubChem.
ZTA DNA inh: ZTA (EBV) inhibition in EBNA-1 counter-screen; P03206; ZTA-DNA binding, fluorescence polarization; inhibition, % at 11 µM; 0.15% of 320,000 active; AID 2234; in the data active = inhibition above about 33%
Target sequence (P03206 whole entry, looked up): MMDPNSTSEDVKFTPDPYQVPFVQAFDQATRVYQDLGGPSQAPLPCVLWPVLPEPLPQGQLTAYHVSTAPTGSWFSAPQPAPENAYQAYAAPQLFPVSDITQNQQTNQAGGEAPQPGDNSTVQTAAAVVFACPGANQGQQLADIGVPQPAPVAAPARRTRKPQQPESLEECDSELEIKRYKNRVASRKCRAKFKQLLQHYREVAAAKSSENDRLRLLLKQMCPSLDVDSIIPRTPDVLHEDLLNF
EBNA-1 inh: blocks EBNA-1 binding to DNA; EBNA-1 DNA binding, fluorescence polarization; inhibition, % at 14.8 µM; AID 1950; 0.34% of 300,000 active; in the data active = inhibition above about 28%
FGF22 binding: binders of recombinant human FGF22 by thermal shift; Q9HCT0; SYPRO orange fluorescence; percent of sucrose octasulfate shift, DMSO zero; activity (Tm shift, normalised), % at 9.99 µM; 1.5% of 340,000 active; AID 651658;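 active = mean Tm shift, scaled 0 neutral to 100 positive control, at about 1.3% or above, every replicate too, limit read from the data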
Target sequence (Q9HCT0 whole entry, looked up): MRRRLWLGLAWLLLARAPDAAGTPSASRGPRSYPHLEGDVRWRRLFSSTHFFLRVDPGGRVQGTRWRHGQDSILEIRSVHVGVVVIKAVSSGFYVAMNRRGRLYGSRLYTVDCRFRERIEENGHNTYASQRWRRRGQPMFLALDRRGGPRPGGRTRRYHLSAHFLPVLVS
NS3 helicase inh: HCV NS3 helicase inhibition. NS3 helicase DNA unwinding, Cy5 molecular beacon fluorescence. inhibition, % at 10.9 µM. 0.56% of 290,000 active. AID 1800;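 active = inhibition above the mean of all tested compounds plus 3 SD, set per campaign, cut at about 35% in these data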
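Test system: hepatitis C virus NS3 helicase domain fragment enzyme. Also added: annealed dual-labelled DNA beacon duplex, ATP-started. Timing: 60 min unwinding reaction at 25 °C after ATP addition. Technique: Cy5 fluorescence. Measure: % inhibition of unwinding.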
DNA FID counter: displaces DNA intercalator in HCV helicase counter-screen; DNA fluorescent intercalator displacement, fluorescence; inhibition, % at 7.9 µM; 0.17% of 290,000 active; AID 1845; in the data active = inhibition above about 37%;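 also: higher means more ethidium bromide displaced from hairpin DNA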
NR3A LBD binder: modulates the human NR3A ligand-binding domain; NR3A LBD differential scanning fluorimetry, Tm shift; 0% = protein alone, 100% = glycine-bound protein; Tm shift relative to glycine control, % at 25 µM; 2.5% of 340,000 active;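 active = melting temperature shift of at least 10% of the positive control shift, at one fixed dose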
Hits are given with their value; – = inactive; · = no result shown. Shown are actives, neighbours in structure and some others; about 3.6% of the full set was active somewhere.

SMILES	ZTA DNA inh	EBNA-1 inh	FGF22 binding	NS3 helicase inh	DNA FID counter	NR3A LBD binder
O=C(N[C@H]1CC[C@H](CCNC(=O)C2CC2)O[C@H]1CO)c1ccccn1	·	·	–	·	·	·
COc1ccc(S(=O)(=O)Nc2ccc3c(c2)CC(=O)N([C@@H](C)CO)C[C@H](C)[C@H](CN(C)S(=O)(=O)c2ccc(F)cc2)O3)cc1	·	·	–	·	·	·
Clc1cccc(-c2nc3nc4ccccc4nc3n2Cc2ccccc2)c1	–	–	–	–	–	12
Cn1cccc1/C=C1\SC(=Nc2cccc(O)c2)NC1=O	–	–	–	–	–	26
Cc1cccc(NC(=O)c2cccc(NC(=O)c3ccco3)c2)c1	·	·	–	·	·	–
CCOC(=O)c1cccc(N2C(=O)Nc3ccccc3N2O)c1	–	–	·	–	–	18.0
CCOc1ccc(Nc2cc(C)c3ccccc3n2)cc1	–	–	–	–	–	21.5
Oc1ccc(/C=N/Nc2ccnc3cc(Cl)ccc23)c(O)c1	–	–	–	–	–	27
COCCOC(=O)N1C(=O)[C@@]2(c3ccccc31)[C@H](c1ccccc1OCCO)N1[C@H](c3ccccc3)[C@H](c3ccccc3)OC(=O)[C@H]1[C@@H]2C(N)=O	·	·	24	·	·	·
CSc1ccc(CNc2nnnn2C)cc1	–	–	43	–	–	–
Cc1ccc(NC(NC(=O)c2cccs2)C(Cl)(Cl)Cl)cc1C (stereo not given)	–	–	·	–	–	12
CCN(CC)S(=O)(=O)c1cccc(-c2nn(-c3ccccc3)cc2/C=C(\C#N)C(=O)NCc2ccco2)c1	–	–	·	–	–	–
COc1cc(/C=N/NC(=O)c2cc(C3CC3)[nH]n2)ccc1O	–	–	–	–	–	–
CCOC(=O)/C(C#N)=C/c1c(Oc2cc(C)cc(C)c2)nc2ccccn2c1=O	–	–	·	–	–	15
COc1ccc(OC)c(NS(=O)(=O)c2ccc(NC(=O)c3ccc(NS(C)(=O)=O)cc3)cc2)c1	–	–	–	–	–	21
CCNS(=O)(=O)c1ccc(NC(=O)Nc2ccccc2OC)cc1	–	–	–	–	–	14
CCC(C)n1c(SCc2ccccc2)nc2ccsc2c1=O (stereo not given)	–	–	·	–	–	11
C=CCOc1c(Cl)cc(CNc2ccc(C)c(Cl)c2)cc1OC	–	–	·	–	–	·
COc1ccc(/C=C2\SC(=S)N(CCC(=O)Nc3cccc(O)c3)C2=O)cc1OC	–	–	–	–	–	–
COCCOC(=O)N1C(=O)[C@@]2(c3ccccc31)[C@H](C(=O)N1CCc3cc(OC)c(OC)cc3C1)[C@H]1C(=O)O[C@H](c3ccccc3)[C@H](c3ccccc3)N1[C@@H]2c1ccc(O)cc1	·	·	–	·	·	·
O=C(NCC(c1cccnc1)N1CCN(c2ccccc2)CC1)OCc1ccccc1 (stereo not given)	–	–	·	–	–	–
COc1cc(/C=C2/SC(=S)N(Cc3ccccc3)C2=O)cc(Cl)c1O	–	–	–	48	–	–
CCNS(=O)(=O)c1c(C)cc(C)c(N(C)S(=O)(=O)c2ccccc2)c1C	–	–	43	–	–	–
Cn1c(SCC(=O)c2ccc3c(c2)Cc2ccccc2-3)nnc1-c1ccccc1	–	–	·	–	–	–
C[C@H](CO)N1C[C@H](C)[C@H](CN(C)Cc2ccc(C(F)(F)F)cc2)Oc2ccc(NC(=O)CCC(F)(F)F)cc2CC1=O	·	·	–	·	·	·
SMILES	ZTA DNA inh	EBNA-1 inh	FGF22 binding	NS3 helicase inh	DNA FID counter	NR3A LBD binder
CCCCOc1cccc(C(=O)NC(=S)Nc2cccc(C(F)(F)F)c2)c1	–	–	·	–	–	12
COC(=O)[C@@H]1C[C@@]2(O)[C@H](O)[C@H](O)[C@H](O)C[C@H]2N1Cc1cc(F)ccc1F	–	–	–	·	·	11
CCCNC(=O)[C@@H]1[C@@H](CO)[C@@H]2Cn3c(ccc(-c4cccc(F)c4)c3=O)[C@H]1N2CCC	·	·	–	·	·	·
COc1ccc(-c2csc(NC(=O)CSc3nc4ccccc4c(=O)[nH]3)n2)cc1	–	–	–	–	–	21
COCc1cc(C)nc(OCC(=O)N/N=C/c2ccc(O)cc2O)c1C#N	–	–	43.7	–	–	–
NC(=O)c1ccccc1NC(=O)CSc1nc2ccccc2c(=O)[nH]1	–	–	–	–	–	–
O=C(O)CN1C(=O)/C(=C\c2cc(Br)ccc2OCc2ccccc2F)SC1=S	–	–	–	–	–	–
CC1(c2ccccc2)NC(=O)N(CC#N)C1=O (stereo not given)	–	–	–	–	–	–
COc1ccc(NS(=O)(=O)c2ccc(OC)c(NC(=O)CNC(=O)c3ccc(OC)cc3)c2)cc1	–	·	–	·	·	–
CCOC(=O)C1CCN(C(=O)COC(=O)/C=C/c2ccc([N+](=O)[O-])cc2)CC1	·	·	–	·	·	–
Cc1ccc(NC(=O)CC(=O)c2ccc([N+](=O)[O-])cc2)cc1S(=O)(=O)Nc1cccc(Cl)c1	–	–	–	–	–	25
CC=Cc1ccc2n(c1=O)C[C@H]1[C@H](CO)[C@@H](C(=O)NCc3ccccn3)[C@@H]2N1CCC (mixture of isomers)	·	·	–	·	·	·
Cc1[nH]c2ccc(C(=O)NCc3ccccn3)cc2c1C	–	–	–	–	–	–
COc1cccc(OC)c1NC(=O)c1ccc(-c2cc(Cl)ccc2Cl)o1	·	·	–	·	·	·
Nc1cccc(N2C(=O)c3cccc4c(N)ccc(c34)C2=O)c1	–	–	–	–	–	10
Cc1cc(C)n2nc(SCC(=O)N(Cc3ccccc3)C3CCS(=O)(=O)C3)nc2n1 (stereo not given)	–	–	43	–	–	–
O=C(Cc1cccnc1)N[C@@H]1CC[C@@H](CCNS(=O)(=O)c2ccccc2Cl)O[C@@H]1CO	·	·	–	·	·	·
CCc1ccc(-c2cc(N)n(-c3ccccc3)n2)cc1	·	·	–	–	–	–
COc1ccccc1NS(=O)(=O)c1cc([N+](=O)[O-])ccc1N/N=C/c1c(C)[nH]c2ccccc12	–	–	·	–	–	29.3
CC=Cc1ccc2n(c1=O)C[C@@H]1[C@@H](CO)[C@H](C(=O)NCC(F)(F)F)[C@H]2N1C(=O)C1CCCCC1 (mixture of isomers)	·	·	–	·	·	·
O=C(C[C@H]1CC[C@@H](NC(=O)Nc2ccc(C(F)(F)F)cc2)[C@@H](CO)O1)NCCN1CCCC1	·	·	–	·	·	·
O=C(CNC(=O)OCc1ccccc1)Oc1ccc2ccc(=O)oc2c1	–	–	–	–	–	–
CS(=O)(=O)Nc1ccc(C(=O)Nc2ccc3ccccc3c2)cc1	–	–	–	–	–	31
O=C(Nc1ccccc1)Nc1cccc(-c2cn3cccnc3n2)c1	–	–	–	–	–	13
O=C(O)C[C@H]1C[C@@H]2c3cc(NC(=O)c4cccnc4)ccc3O[C@@H]2[C@H](CO)O1	·	·	–	·	·	·
O=C1c2cc(Cl)ccc2-c2c(O)cc(Cl)cc21	·	·	–	·	·	14
COc1ccc(NC(=O)CC2C(=O)N(c3ccc(Cl)cc3)C(=S)N2CCc2ccccn2)cc1 (stereo not given)	–	–	–	–	–	–
CC(=O)c1cccc(N(CC(=O)NC2CCCC2)C(=O)CNC(=O)c2cccs2)c1	–	–	–	–	–	–
Cc1noc(C)c1NC(=O)N(C)C[C@@H]1Oc2c(NC(=O)Nc3cccc4ccccc34)cccc2C(=O)N([C@@H](C)CO)C[C@@H]1C	·	·	–	·	·	·
CCCCOc1ccc(C(=O)N/C(=C/c2cccc([N+](=O)[O-])c2)C(=O)O)cc1	–	–	51.8	–	–	–
